Calls of active or inactive are those of the source. The calls are words filed in the database; no cut-off is given here.

Data set [1] is described as follows: MRT in Sprague-Dawley rat at 2 mg/kg, iv by LC/MS/MS analysis. It is filed as ADME, organism-based. To be noted: in vivo. The essentials:
(§1)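 Male Sprague-Dawley rats, 4 per group, dosed once orally at 10 mg/kg or intravenously at 2 mg/kg. Blood taken from the saphenous vein for plasma. Drug levels measured by LC-MS-MS, with parameters derived by noncompartmental analysis.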

Data set [2] has as its system Bel-7402. Kind of data set: Antiproliferative activity against human Bel-7402 cells assessed as cell growth inhibition at 20 uM incubated for 48 hrs by MTT assay relative to control. In kind it is functional.
The nature of data set [3]: Subacute toxicity in SPF Kunming mouse assessed as induction of death at 1000 mg/kg, po administered for 14 days and measured on day 14. In kind it is organism-based. The note with it: in vivo, 336 h, time 14 day. The essentials:
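Twenty SPF Kunming mice (18 - 22 g), half male and half female, randomised into 2 groups of 5 males + 5 females. Treated group dosed orally at 1000 mg/kg once daily for 14 days. Death, clinical signs and body weight monitored. After 14 days: isoflurane anaesthesia, decapitation, tissues collected for H&E histology.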

The subject of data set [4] is SK-OV-3. Kind of data set: Induction of autophagy in human SKOV3 cells assessed as increase in formation of autophagosomes at 10 uM incubated for 48 hrs by TEM analysis. It is filed as functional, cell-based. An outline of the steps: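 SK-OV-3 cells exposed to 10 µM for 48 h, then fixed, dehydrated and resin-embedded. 200 nm sections on formvar grids, counterstained with uranyl acetate and lead citrate, imaged by transmission electron microscopy.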

The nature of data set [5]: Volume of distribution at steady state in Sprague-Dawley rat at 2 mg/kg, iv by LC/MS/MS analysis. The note with it: in vivo, read-out: Vdss. In kind it is ADME, organism-based. The essentials: as §1
Data set [6] concerns SK-OV-3. Kind of data set: Induction of autophagy in human SKOV3 cells assessed as LC3-I protein expression at 10 uM incubated for 48 hrs by western blot analysis. In kind it is functional, cell-based. An outline of the steps:
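SK-OV-3 cells in 6-well plates treated 48 h. Lysates separated by 8-15% SDS-PAGE and transferred to PVDF. Membranes blocked in 5% milk and probed overnight at 4 °C with LC3 or Beclin 1 antibodies. HRP secondary applied 1 h at room temperature; detection by ECL.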
(In general: A western blot detects proteins with antibodies after separation by electrophoresis.)

Data set [7] is described as follows: Toxicity in Balb/c nude mouse xenografted with human SKOV3 cells assessed as change in body weight at 50 mg/kg, po for 21 days and measured every third day. The note with it: in vivo, 504 h, time 21 day. It is filed as organism-based. The essentials: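 Female BALB/c nu/nu mice, 6-8 weeks old, kept under SPF conditions. Each received 5×10^6 SK-OV-3 cells s.c. At 80–120 mm3 tumour volume, mice were split into four groups (n=6). […] Caliper measurement every three days; volume = X × (Y2/2).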
On the technique in general: A xenograft is tissue or cells of one species grown in another, often human tumour cells in immunodeficient mice.

Data set [8] addresses T1, Poly [ADP-ribose] polymerase 1 (Homo sapiens, UniProt P09874). Kind of data set: Inhibition of PARP-1 in human SKOV3 cells assessed as decrease in MCM2 protein expression level at 2.5 to 10 uM incubated for 48 hrs by western blot analysis. In kind it is cell-based. To be noted: SK-OV-3, dose 2.5-10 µM. The essentials: (§2)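 SK-OV-3 cells were grown in McCOY's 5A, seeded in 6-well plates and treated for 48 h. Lysate proteins were separated by 8-15 % SDS-PAGE and transferred to PVDF membranes. Membranes were blocked in 5 % nonfat milk, probed with primary antibody overnight at 4 °C and with HRP secondary antibody for 1 h at room temperature, then detected by enhanced chemiluminescence. Images are representative of 3 independent experiments.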

Data set [9] concerns the target T1, Poly [ADP-ribose] polymerase 1. Kind of data set: Inhibition of PARP-1 in human SKOV3 cells assessed as decrease in MCM5 protein expression level at 2.5 to 10 uM incubated for 48 hrs by western blot analysis. It is filed as cell-based. To be noted: SK-OV-3, dose 2.5-10 µM. The essentials: as §2
Data set [10] has as its system SK-OV-3. Kind of data set: Antitumor activity against human SKOV3 cells xenografted in Balb/c nude mouse assessed as reduction in Ki67 expression in tumor at 25 to 50 mg/kg, po for 21 days by immunohistochemistry analysis. It is filed as functional, organism-based. To be noted: dose 25-50 mg/kg, time 21.0 day. The essentials: (§3)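 SK-OV-3 xenografts in female BALB/c nude mice were dosed orally at 25 or 50 mg/kg in 0.5% CMC-Na for 21 days. Tumours were then snap-frozen in liquid nitrogen or fixed in 10% neutral-buffered formalin. Analysis used western blotting, H&E and immunohistochemistry on paraffin sections (Ki67, γ-H2AX).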

The subject of data set [11] is SK-OV-3. Kind of data set: Induction of cell cycle arrest in human SKOV3 cells assessed as reduction in CDK1 expression at 2.5 to 10 uM incubated for 48 hrs by western blot analysis. In kind it is functional, cell-based. The note with it: dose 2.5-10 µM.
Data set [12] relates to Bel-7402. Kind of data set: Antiproliferative activity against human Bel-7402 cells assessed as cell growth inhibition incubated for 48 hrs by MTT assay. To be noted: Bel-7402, 48 h. It is filed as functional, cell-based. An outline of the steps:
(§4)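 Cells seeded in 96-well plates and exposed to compounds for 48 h; viability read by MTT. Each experiment repeated three times. SK-OV-3 grown in McCOY's 5A, Bel-7402 and HL-7702 in RPMI-1640, HepG2 in DMEM, Caco-2 in MEM.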
A general note: Formazan colour is commonly taken as a measure of viable cells.

The subject of data set [13] is SK-OV-3. Kind of data set: Antiproliferative activity against human SK-OV-3 cells assessed as cell growth inhibition at 20 uM incubated for 48 hrs by MTT assay relative to control. It is filed as functional.
For data set [14], the system named is SK-OV-3. Kind of data set: Antitumor activity against human SKOV3 cells xenografted in Balb/c nude mouse assessed as increase in gamma-H2AX protein expression in tumor at 25 to 50 mg/kg, po for 21 days by western blot analysis. In kind it is functional, organism-based. The note with it: dose 25-50 mg/kg, time 21.0 day. An outline of the steps: as §3
The subject of data set [15] is SK-OV-3. Kind of data set: Antitumor activity against human SKOV3 cells xenografted in Balb/c nude mouse assessed as tumor growth inhibition at 50 mg/kg, po for 21 days and measured every third day. To be noted: SK-OV-3, po, 504 h, read-out: INH.
Another data set concerns Caco-2. Kind of data set: Antiproliferative activity against human Caco-2 cells assessed as cell growth inhibition at 20 uM incubated for 48 hrs by MTT assay relative to control. It is filed as functional.
Data set [16] deals with T1, Poly [ADP-ribose] polymerase 1. Kind of data set: Inhibition of PARP-1 in human SKOV3 cells assessed as inhibition of H2O2-induced poly-ADP ribose formation preincubated for 4 hrs followed by H2O2 addition and incubated overnight by Alexa Fluor 488 staining based confocal microscopic analysis. The note with it: SK-OV-3, in the assay text read “incubated for 5 mins” for “incubated overnight”. In kind it is cell-based. An outline of the steps:
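SK-OV-3 cells were seeded in 96-well plates and grown for 24 h, exposed to compound for 4 h, then to 10 mM H2O2 for 5 min. Cells were fixed and incubated with anti-PAR primary antibody overnight at 4 °C, then with Alexa Fluor 488 secondary antibody. Nuclei were stained with 1 % DAPI and imaged by confocal microscopy.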

Data set [17] can be described thus: Oral bioavailability in Sprague-Dawley rat at 10 mg/kg by LC/MS/MS analysis. In kind it is ADME, organism-based. The note with it: in vivo. An outline of the steps:
as §1

In data set [18] the target is T1, Poly [ADP-ribose] polymerase 1. To be noted: dose 100.0 nM, time 30.0 min.
Data set [19] deals with SK-OV-3. Kind of data set: Induction of apoptosis in human SKOV3 cells assessed as increase in caspase-3 expression at 2.5 to 10 uM incubated for 48 hrs by western blot analysis. It is filed as functional, cell-based. The note with it: dose 2.5-10 µM.
Data set [20] can be described thus: Tmax in Sprague-Dawley rat at 10 mg/kg, po by LC/MS/MS analysis. In kind it is ADME, organism-based. To be noted: in vivo. An outline of the steps: as §1
Another data set concerns HepG2. Kind of data set: Antiproliferative activity against human HepG2 cells assessed as cell growth inhibition incubated for 48 hrs by MTT assay. In kind it is functional, cell-based. The note with it: HepG2, 48 h. An outline of the steps:
as §4

The test system of data set [21] is SK-OV-3. Kind of data set: Induction of cell cycle arrest in human SKOV3 cells assessed as reduction in cyclin B1 expression at 2.5 to 10 uM incubated for 48 hrs by western blot analysis. It is filed as functional, cell-based. The note with it: dose 2.5-10 µM.

T1 sequence (P09874 whole entry): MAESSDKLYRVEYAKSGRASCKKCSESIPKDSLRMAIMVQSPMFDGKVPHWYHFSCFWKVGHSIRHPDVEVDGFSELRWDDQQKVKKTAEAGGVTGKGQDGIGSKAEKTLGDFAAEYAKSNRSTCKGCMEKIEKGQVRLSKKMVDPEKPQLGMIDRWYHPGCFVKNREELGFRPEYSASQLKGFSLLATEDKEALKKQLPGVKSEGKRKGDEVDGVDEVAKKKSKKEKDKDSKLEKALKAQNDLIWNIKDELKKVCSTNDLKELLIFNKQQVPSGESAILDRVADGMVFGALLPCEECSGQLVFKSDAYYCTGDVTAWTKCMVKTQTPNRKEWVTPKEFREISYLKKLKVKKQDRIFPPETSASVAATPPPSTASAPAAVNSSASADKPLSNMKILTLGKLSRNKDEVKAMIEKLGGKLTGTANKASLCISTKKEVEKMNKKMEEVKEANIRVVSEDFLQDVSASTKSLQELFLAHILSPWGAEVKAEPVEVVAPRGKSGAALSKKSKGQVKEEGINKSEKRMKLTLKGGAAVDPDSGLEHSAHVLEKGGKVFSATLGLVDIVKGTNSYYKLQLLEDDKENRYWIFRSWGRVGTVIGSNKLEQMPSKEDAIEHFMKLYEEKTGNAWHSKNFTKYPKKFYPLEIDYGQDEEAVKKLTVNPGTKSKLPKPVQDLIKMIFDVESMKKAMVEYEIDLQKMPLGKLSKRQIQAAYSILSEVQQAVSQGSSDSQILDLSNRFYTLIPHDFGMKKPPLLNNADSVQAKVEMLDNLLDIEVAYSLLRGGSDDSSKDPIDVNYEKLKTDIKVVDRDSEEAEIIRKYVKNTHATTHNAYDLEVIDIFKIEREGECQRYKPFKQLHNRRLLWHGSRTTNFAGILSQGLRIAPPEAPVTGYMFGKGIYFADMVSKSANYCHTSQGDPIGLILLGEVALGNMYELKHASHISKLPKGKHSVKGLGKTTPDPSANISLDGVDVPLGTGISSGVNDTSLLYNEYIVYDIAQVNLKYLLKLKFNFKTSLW

In [1], `COc1cc(/C=N/NC(N)=S)c(Br)c(Br)c1OC` gave a mean residence time MRT of 1.14 h. Besides, the inhibition at 20 µM was 63.5% with Bel-7402 [2], 100% in the data set with SK-OV-3 [13] and 59.6% with Caco-2. The Activity entry in data set [3] and in data set [7] was “Non-Toxic” each time. Further, the outcome in the data set with SK-OV-3 [4], in the data set with SK-OV-3 [6], in the data set with SK-OV-3 [10], in the data set with SK-OV-3 [11], with SK-OV-3 [14] and with SK-OV-3 [19] was Active. In the data set with SK-OV-3 [21], the outcome was Active. Moreover, the Vd in data set [5] amounted to 6.1 L/kg. For the same compound, the inhibition entry in data set [8], in data set [9] and in data set [16] was “Active” in each case. For the same compound, the concentration for half-maximal inhibition (IC50) with Bel-7402 [12] is 5.45 µM; in the data set with HepG2 it was 4.6 µM. Also, the inhibition in vivo at 50 mg/kg in the data set on SK-OV-3 [15] was determined as 58.7%. This compound showed a F in data set [17] of 47.3%. The same compound came in with an inhibition in [18] of 84.6%. Further, in data set [20], the Tmax came to 2.5 h.

Usually MRT stands for a mean duration of stay, worked out from the concentration-time curve. As a reminder, the inhibition is the change of the read-out against control, counted positive when it falls. The IC50 is the concentration that inhibits the measured activity by half. The term Tmax denotes the time at which the peak concentration occurs.

Source of the values: ChEMBL document CHEMBL4765243, “Discovery of Novel Bromophenol-Thiosemicarbazone Hybrids as Potent Selective Inhibitors of Poly(ADP-ribose) Polymerase-1 (PARP-1) for Use in Cancer” (J Med Chem, 2019).
